Molecular target: T1, P2Y purinoceptor 1 (Homo sapiens, UniProt P47900)
Experiment: Antagonist activity at human P2Y1 receptor in HEK293 cells assessed as intracellular calcium level by FLIPR
Format: functional, cell-based
Details: not given

T1 sequence (P47900 whole entry): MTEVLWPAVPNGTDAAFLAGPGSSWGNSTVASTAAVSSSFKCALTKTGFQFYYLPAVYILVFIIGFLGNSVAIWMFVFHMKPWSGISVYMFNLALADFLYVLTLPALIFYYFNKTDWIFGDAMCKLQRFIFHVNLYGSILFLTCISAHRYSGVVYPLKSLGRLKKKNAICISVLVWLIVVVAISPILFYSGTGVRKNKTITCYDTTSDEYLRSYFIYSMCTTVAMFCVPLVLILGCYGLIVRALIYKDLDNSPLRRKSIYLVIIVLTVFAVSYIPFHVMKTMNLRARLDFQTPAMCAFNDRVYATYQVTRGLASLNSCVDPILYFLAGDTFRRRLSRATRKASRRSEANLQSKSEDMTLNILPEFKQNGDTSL

Compound	IC50 [nM]
CC[C@@H]1[C@@H](C)[C@H](Nc2ccccc2)c2ccccc2N1C(=O)c1ccc([N+](=O)[O-])cc1	1600
CC[C@@H]1[C@@H](C)[C@H](Nc2ccccc2)c2ccccc2N1C(=O)c1ccc(Br)cc1	800
CC[C@@H]1[C@@H](C)[C@H](Nc2ccccc2)c2ccccc2N1C(=O)Nc1ccccc1Cl	> 25000
CC[C@@H]1[C@@H](C)[C@H](Nc2ccccc2)c2ccccc2N1C(=O)Nc1cccc(Cl)c1	1000
CC[C@@H]1[C@@H](C)[C@H](Nc2ccccc2)c2ccccc2N1C(=O)Nc1ccccc1	1600
CC[C@@H]1[C@@H](C)[C@H](Nc2ccccc2)c2ccccc2N1C(=O)Nc1cc(OC)cc(OC)c1	800
CC[C@@H]1[C@@H](C)[C@H](Nc2ccccc2)c2ccccc2N1C(=O)c1cccc(OC(F)(F)F)c1	> 25000
CC[C@@H]1[C@@H](C)[C@H](Nc2ccccc2)c2ccccc2N1C(=O)c1ccc(Cl)cc1	1300
CC[C@@H]1[C@@H](C)[C@H](Nc2ccccc2)c2ccccc2N1C(=O)Nc1ccc(Cl)cc1	2000
CC[C@@H]1[C@@H](C)[C@H](Nc2ccccc2)c2ccccc2N1C(=O)Nc1cccc(Br)c1	1000
CC[C@H]1[C@H](C)[C@@H](Nc2ccccc2)c2ccccc2N1C(=O)Nc1cc(Cl)cc(Cl)c1	> 25000
CC[C@@H]1[C@@H](C)[C@H](Nc2ccccc2)c2ccccc2N1C(=O)c1ccccc1	25000
CC[C@@H]1[C@@H](C)[C@H](Nc2ccccc2)c2ccccc2N1C(=O)Nc1cccc(OC)c1	1600
CC[C@@H]1[C@@H](C)[C@H](Nc2ccccc2)c2ccccc2N1C(=O)Nc1cc(Cl)cc(Cl)c1 (stereo in doubt; 6i)	600

Other lines, results leading:

IC50 [nM]	Compound
> 25000	CC[C@@H]1[C@@H](C)[C@H](N(C)c2ccccc2)c2ccccc2N1C(=O)c1ccc(OC)cc1
6000	CC[C@@H]1[C@@H](C)[C@H](Nc2ccccc2)c2ccccc2N1C(=O)Nc1ccc(OC)cc1
> 25000	CC[C@@H]1C[C@@H](Nc2ccccc2)c2ccccc2N1C(=O)c1ccc(OC)cc1
10000	COc1ccc(C(=O)N2C[C@@H](C)[C@H](Nc3ccccc3)c3ccccc32)cc1
> 25000	COc1ccc(C(=O)N2CC[C@H](Nc3ccccc3)c3ccccc32)cc1
3200	CC[C@@H]1C[C@H](Nc2ccccc2)c2ccccc2N1C(=O)c1ccc(OC)cc1
800	CC[C@@H]1[C@@H](C)[C@H](Nc2ccccc2)c2ccccc2N1C(=O)c1ccc(OC)cc1
1000	CC[C@@H]1[C@@H](C)[C@H](Nc2ccccc2)c2ccccc2N1C(=O)c1ccc(OC(F)(F)F)cc1

Same assay, conditions: hek293

IC50 [nM]	Compound
600	CC[C@@H]1[C@@H](C)[C@H](Nc2ccccc2)c2ccccc2N1C(=O)Nc1cc(Cl)cc(Cl)c1 (stereo in doubt; 16)

Molecular target: T1, P2Y purinoceptor 1
Experiment: Displacement of [33P]2-Mes-ADP from human recombinant P2Y1 receptor expressed in human U20S cells
Format: cell-based, U2OS
Details: not given
Outline: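 Membranes from BacMam-transduced U2OS cells expressing human P2Y1, [33P]-2-MeS-ADP radioligand, 0.5 mg WGA-SPA beads. Buffer: 15 mM Hepes, 145 mM NaCl, 0.1 mM MgCl2, 5 mM EDTA, 5 mM KCl. Test compound at various concentrations or DMSO vehicle. Incubated 1 h at room temperature to completion, centrifuged at 2000g, then counted.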

Compound	Ki [nM]
CC[C@@H]1[C@@H](C)[C@H](Nc2ccccc2)c2ccccc2N1C(=O)c1ccc([N+](=O)[O-])cc1	500
CC[C@@H]1[C@@H](C)[C@H](Nc2ccccc2)c2ccccc2N1C(=O)c1ccc(Br)cc1	100
CC[C@@H]1[C@@H](C)[C@H](Nc2ccccc2)c2ccccc2N1C(=O)Nc1cccc(Cl)c1	300
CC[C@@H]1[C@@H](C)[C@H](Nc2ccccc2)c2ccccc2N1C(=O)Nc1ccccc1	400
CC[C@@H]1[C@@H](C)[C@H](Nc2ccccc2)c2ccccc2N1C(=O)Nc1cc(OC)cc(OC)c1	200
CC[C@@H]1[C@@H](C)[C@H](Nc2ccccc2)c2ccccc2N1C(=O)c1ccc(Cl)cc1	400
CC[C@@H]1[C@@H](C)[C@H](Nc2ccccc2)c2ccccc2N1C(=O)Nc1ccc(Cl)cc1	300
CC[C@@H]1[C@@H](C)[C@H](Nc2ccccc2)c2ccccc2N1C(=O)Nc1cccc(Br)c1	100
CC[C@@H]1[C@@H](C)[C@H](Nc2ccccc2)c2ccccc2N1C(=O)Nc1cccc(OC)c1	500
CC[C@@H]1[C@@H](C)[C@H](Nc2ccccc2)c2ccccc2N1C(=O)Nc1cc(Cl)cc(Cl)c1 (stereo in doubt; 6i)	70

Second part, the compound after the results:

Ki [nM]	Compound
800	CC[C@@H]1C[C@H](Nc2ccccc2)c2ccccc2N1C(=O)c1ccc(OC)cc1
400	CC[C@@H]1[C@@H](C)[C@H](Nc2ccccc2)c2ccccc2N1C(=O)c1ccc(OC)cc1
100	CC[C@@H]1[C@@H](C)[C@H](Nc2ccccc2)c2ccccc2N1C(=O)c1ccc(OC(F)(F)F)cc1

Same assay, conditions: u2os

Ki [nM]	Compound
70	CC[C@@H]1[C@@H](C)[C@H](Nc2ccccc2)c2ccccc2N1C(=O)Nc1cc(Cl)cc(Cl)c1 (stereo in doubt; 16)

Tested on: Platelet
Experiment: Inhibition of ADP-induced human platelet aggregation
Format: functional, cell-based
Details: not given
Outline: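 Washed human platelets preincubated with compound for 5 min, then challenged with 10 µM ADP; aggregation followed by light transmittance aggregometry; IC50 reported.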

IC50 [nM]	Compound
504	CC[C@@H]1[C@@H](C)[C@H](Nc2ccccc2)c2ccccc2N1C(=O)Nc1cc(Cl)cc(Cl)c1 (stereo in doubt; 16)
